# In the RNAGym collection of RNA variant scans (doi:10.1126/science.aae0568):
# Fewer inactive variants are shown than the library holds.
# B1: tRNA (parent)
# chain: GUUCCGUUGGCGUAAUGGUAACGCGUCUCCCUCCUAAGGAGAAGACUGCGGGUUCGAGUCCCGUACGGAACG
# Variants of: B1
# Assay: yeast fitness relative to wild type (ratio to wild type); higher = fitter; tRNA-Arg(CCU), competitive growth, 37 C, YPD
# In short: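 Amplicons of the tRNA-Arg(CCU) gene were sequenced, 100-nucleotide paired-end, from the start population and from each end population of a pooled yeast competition. The competition, in six parallel replicates, lasted 24 hours in YPD at 37°C. Fitness relative to wild type was calculated from changes in genotype frequencies. Genotypes had to have ≥ 100 starting reads, and estimates < 0.5 were set to 0.5.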
row,Variant,yeast fitness
1,C5A G12C U47C,≤ 0.5
2,C5A G38A C62U,0.639
3,C5A G12A U35A A42G A65C C66A,0.6
4,C5A C31U A40G C49U A70U,≤ 0.5
5,C5A C33U U53C,≤ 0.5
6,C5A A21U C55A C66U,≤ 0.5
7,C5A C30U U59C C62A,≤ 0.5
8,C5A G6C G68U,≤ 0.5
9,C5A G12A A45G G67A,≤ 0.5
10,C5A C22G C24G C31U A43U G48A,0.544
11,C5A C11U C29U C31U A42C A69C,≤ 0.5
12,C5A G17A A42G U64A,0.606
13,C5A C22A G50C A69C,0.845
14,C5A C30U U35A A42G C61U G63A,0.538
15,C5A C34A C46U,0.553
16,C5A C22G A37C A40C,0.736
17,C5A C11U C34A A40U A42U G68A,≤ 0.5
18,C5A C31G G56C G58C G63A,≤ 0.5
19,C5A G39A U59A,≤ 0.5
20,C5A G25A U28C C31U A40C A42G A69C,≤ 0.5
21,C5A C31A C46G,≤ 0.5
22,C5A C31A C46A G50C,≤ 0.5
23,C5A G10C G17A A40U U64C,0.582
24,C5A G17C G44A C61U,≤ 0.5

row,Variant,yeast fitness
1,C5A C62A,0.743
2,C5A C62G,0.778
3,C5A C62U C66G,≤ 0.5
4,C5A G17A G18A G25A C55A,0.552
5,C5A A69G,0.908
6,C5A C27A U28G,0.617
7,C5A A37C,0.77
8,C5A C11G A21U C60G G67A,≤ 0.5
9,C5A G23A C46U G50C C61A A70C,≤ 0.5
10,C5A C27U C46U,0.739
11,C5A C22U C27G C30G A57U,≤ 0.5
12,C5A A21G C31G U53G,≤ 0.5
13,C5A C61U,0.966
14,C5A C27U,0.815
15,C5A C22U C29U A42U,≤ 0.5
16,C5A C24G A65G C66U,≤ 0.5
17,C5A C30G C31G A65C,≤ 0.5
18,C5A C11G A37U C49A,0.515
19,C5A A21C C30G C34U G58C,≤ 0.5
20,C5A C34U C61G,≤ 0.5
21,C5A C22U C31G C60A,≤ 0.5
22,C5A C11G C33A G38A,0.552
23,C5A G9C C27A C30U A65G,≤ 0.5
24,C5A C66U,0.857

row,Variant,yeast fitness
1,C5A C66A,0.679
2,C5A C24G C29G A40C,≤ 0.5
3,C5A C24U G25C C30G G50C G56A A65U,≤ 0.5
4,C5A C33U C61U,≤ 0.5
5,C5A C22G U47C,≤ 0.5
6,C5A A21C C30G C34U G38C C49U A70C,0.551
7,C5A G17C G25A,≤ 0.5
8,C5A C11A U59A C60G,≤ 0.5
9,C5A C34U A36C A40C,≤ 0.5
10,C5A C29U A36U C66U G67A,≤ 0.5
11,C5A C11U G18C U19A C27A C33A C61G A70G,≤ 0.5
12,C5A A36G C46A,0.562
13,C5A C46A G56C A70G,≤ 0.5
14,C5A G12A,0.788
15,C5A C34A A40U A43G C62U,≤ 0.5
16,C5A C33G A42C,≤ 0.5
17,C5A C24U G25C C30G,≤ 0.5
18,C5A C11G,0.657
19,C5A C11U,0.856
20,C5A A21G C31G G56C U59A C60G C62G A70C,≤ 0.5
21,C5A C11U C31G,0.558
22,C5A G12A C33G A57U,≤ 0.5
23,C5A A21U A65G,0.636
24,C5A A43C A45U U53C,0.615

row,Variant,yeast fitness
1,C5A G18A C61G U64C,≤ 0.5
2,C5A C30G A43C,≤ 0.5
3,C5A A37C A40C A45U A57C A70U,≤ 0.5
4,C5A C60U C66U,≤ 0.5
5,C5A G9A C29U,0.547
6,C5A C11G G38C G58C,≤ 0.5
7,C5A G17C G58C,≤ 0.5
8,C5A G17C,0.652
9,C5A G17A,0.851
10,C5A C24G U26A C29G U32A C49U,≤ 0.5
11,C5A C29A,0.612
12,C5A C11G G41C C66U,≤ 0.5
13,C5A G10C U26C G39C C61U,≤ 0.5
14,C5A A57G,0.767
15,C5A A57C,0.719
16,C5A C22G C29G C31G,0.627
17,C5A G23C,0.723
18,C5A G23A,0.753
19,C5A G17C A57U,≤ 0.5
20,C5A G9C U47G G68U,≤ 0.5
21,C5A G18A G25A C31U,≤ 0.5
22,C5A A45U,0.877
23,C5A A45G,0.937
24,C5A G18A A69U,≤ 0.5

row,Variant,yeast fitness
1,C5A C31G A37G U59A A70C,≤ 0.5
2,C5A C22A,0.831
3,C5A C24U G67U A69C,0.517
4,C5A A40G C49U,0.548
5,C5A C24G A65U,0.694
6,C5A G12C C34U A37G,0.562
7,C5A C22G C49U A57C,0.779
8,C5A C31U U35C A69U,0.539
9,C5A C22G C27G A36U A40C,≤ 0.5
10,C5A C34U A40G,0.727
11,C5A G17A A42G,0.555
12,C5A G12A U35A A42G A65U,≤ 0.5
13,C5A G23A C24U U47A,≤ 0.5
14,C5A C11G A21U G44C A57U,≤ 0.5
15,C5A C27U G38A,0.565
16,C5A C33U G50A G52C A65C,≤ 0.5
17,C5A A21C A43U C46G G50U C61G,≤ 0.5
18,C5A G17C G18C C60U,≤ 0.5
19,C5A C31U G58C U64C A70G,0.576
20,C5A C22G C24G C31U A43U G48A A69U,0.507
21,C5A C34G A43C,≤ 0.5
22,C5A C31U U35C G50A,0.565
23,C5A C34G A37G,≤ 0.5
24,C5A G10C U19C C24G,≤ 0.5

row,Variant,yeast fitness
1,C5A C24U C29U C33U C34G A42U G58A,≤ 0.5
2,C5A A21U G50A,≤ 0.5
3,C5A G10C U26C G51A,≤ 0.5
4,C5A C31G A42G,≤ 0.5
5,C5A C22A C33U A36C,0.502
6,C5A G9C A21U A69C,≤ 0.5
7,C5A C24U U35C,≤ 0.5
8,C5A A42U G67A,≤ 0.5
9,C5A G17C A57C A70U,≤ 0.5
10,C5A G10C G12A G23A U64A,≤ 0.5
11,C5A C11G A21U U28C,≤ 0.5
12,C5A C60G G67A,≤ 0.5
13,C5A C30G,0.608
14,C5A C30A,0.767
15,C5A C27A C46A C49A C55A,≤ 0.5
16,C5A G41A,0.873
17,C5A A57U C61G,≤ 0.5
18,C5A G17A C49G,0.532
19,C5A C22G C29G C31G C61A,0.529
20,C5A C33U C62A,0.542
21,C5A C11U C30A A57G,≤ 0.5
22,C5A G12A C29A G68C,0.689
23,C5A A21C C34G C60G A70G,≤ 0.5
24,C5A A42U G58A,0.614

row,Variant,yeast fitness
1,C5A A21U C24U C27G,≤ 0.5
2,C5A G12A C24U C29U C30A,≤ 0.5
3,C5A C22U A57G,0.612
4,C5A G9C A21U,≤ 0.5
5,C5A C24G A70U,≤ 0.5
6,C5A C33G A40G,0.521
7,C5A A36C C46G,0.532
8,C5A G25A C33A A40U A69U,≤ 0.5
9,C5A C11G C29U A36U G50C U54G,≤ 0.5
10,C5A G17A A42G G56A,≤ 0.5
11,C5A C33U G56A,≤ 0.5
12,C5A C29A C34G,≤ 0.5
13,C5A C24G A36C A70C,≤ 0.5
14,C5A G10C G17A A40U U54A,≤ 0.5
15,C5A A21U C24U C27G C55U,≤ 0.5
16,C5A G17C U28C,≤ 0.5
17,C5A A42G C49G U54C G63C A70U,≤ 0.5
18,C5A C11U U13G C29G C33A C46A,0.575
19,C5A C30A C31G A37U C55U A57C C61A,0.55
20,C5A A40C A69U,0.539
21,C5A G17C C49U A57C,≤ 0.5
22,C5A G17C C27U A57C,≤ 0.5
23,C5A C49U A65C,0.614
